Measured values from different studies.
Compare with care: the assays were run in different laboratories. Converted amounts (≈) assume the structure as drawn.

SMILES	organism	assay	test system	conditions	measurement	value
CCOC(=O)c1c(N)csc1-c1cn(-c2ccccc2)nc1-c1ccc(C)cc1	Acinetobacter baumannii	microbial growth, well diffusion	–	100000 µg/mL	inhibition zone	29 mm
Nc1nc(N)c2ncn([C@H]3O[C@H](CO)[C@@H](F)[C@@H]3F)c2n1	Hepatitis C virus	viral replication, inhibitor	Huh-7	replicon	EC90	> 10 µM
Cc1ccc(S(=O)(=O)Nc2ncc(-c3nc4ccccc4s3)c(N)n2)cc1	Enterovirus B	plaque formation	BGM, B4	–	IC50	110 mg/L
COC(=O)N[C@H](C(=O)N1CCC[C@H]1C(=O)Nc1cccc(C#CC#Cc2cccc(NC(=O)[C@@H]3CCCN3C(=O)[C@@H](NC(=O)OC)C(C)C)c2)c1)C(C)C	Hepatitis C virus	viral replication, inhibitor, luciferase	GETYPE3A	replicon	EC50	9500 nM
CCCCCCC/C=C/C(=O)N1C(=O)/C(=C(\O)c2ccc(OCOCCOC)cc2)C(=O)C1CC(C)C (centres unmarked)	Proteus mirabilis	microbial growth	ATCC25933	–	MIC	> 200 mg/L
C[C@@]1(O)[C@H](O)[C@@H](CO)O[C@H]1n1ccc(N)nc1=O	Hepatitis C virus	viral replication, inhibitor	Huh-7	replicon	EC90	5.8 µM
CCOC(=O)N[C@@H](C(=O)N1CCC[C@@H]1C(=O)Nc1ccc(C#CC#Cc2ccc(NC(=O)[C@H]3CCCN3C(=O)[C@H](NC(=O)OCC)C(C)C)cc2)cc1)C(C)C	Hepatitis C virus	viral replication, inhibitor, luciferase	Huh-5-2, GETYPE1B	72 h, replicon	EC50	> 10000 nM
OC[C@H]1O[C@@H](n2cnc3c(NCc4ccccc4)nc(Cl)nc32)[C@@H](F)[C@@H]1F	Hepatitis C virus	viral replication, inhibitor	Huh-7	replicon	EC90	9.9 µM
CC(=O)OC[C@@]1(C)[C@H]2CC[C@@H]3CN(Cc4cccs4)[C@@H](C4=CCOC4=O)C[C@H]3[C@]2(C)CC[C@H]1OC(C)=O	unidentified human coronavirus	cytopathic effect	MRC5	25 µM, 72 h	inhibition	31.2%
CCOC(=O)N[C@H](C(=O)N1CCC[C@H]1C(=O)Nc1cccc(C#CC#Cc2cccc(NC(=O)[C@@H]3CCCN3C(=O)[C@@H](NC(=O)OCC)[C@@H](C)CC)c2)c1)[C@H](C)CC	Hepatitis C virus	viral replication, inhibitor, luciferase	Huh-5-2, GETYPE1B	72 h, replicon	EC50	392 nM
Cc1ccc(S(=O)(=O)Nc2nc(N)c(-c3nc4ccccc4s3)c(-c3ccc(F)cc3)n2)cc1	Enterovirus B	plaque formation	BGM, B4	–	IC50	82 mg/L
CCOC(=O)N[C@H](CC(C)C)C(=O)N1CCC[C@H]1C(=O)Nc1cccc(C#CC#Cc2cccc(NC(=O)[C@@H]3CCCN3C(=O)[C@@H](CC(C)C)NC(=O)OCC)c2)c1	Hepatitis C virus	viral replication, inhibitor, luciferase	Huh-5-2, GETYPE1B	72 h, replicon	EC50	0.0411 nM
C/C(O)=C1\C(=O)C(CC(C)C)N(C(=O)CCCCCc2ccccc2)C1=O (centres unmarked)	Proteus mirabilis	microbial growth	ATCC25933	–	MIC	> 200 mg/L
CC(=O)OC[C@@]1(C)[C@H]2CC[C@@H]3CN(Cc4cccc(Cl)c4)[C@@H](C4=CCOC4=O)C[C@H]3[C@]2(C)CC[C@H]1OC(C)=O	unidentified human coronavirus	cytopathic effect	MRC5	25 µM, 72 h	inhibition	116%
CCCCCCC/C=C/C(=O)N1C(=O)/C(=C(/C)O)C(=O)C1Cc1ccc(OC(C)(C)C)cc1 (centres unmarked)	Proteus mirabilis	microbial growth	ATCC25933	–	MIC	> 200 mg/L
Cc1ccc(-c2nn(-c3ccccc3)cc2C=C(C#N)C2=NC(=O)CS2)cc1	Acinetobacter baumannii	microbial growth, well diffusion	–	100000 µg/mL	inhibition zone	20 mm
Nc1nc(Cl)c2ncn([C@@H]3O[C@H](COC(=O)c4ccccc4)[C@@H](F)[C@@H]3F)c2n1	Hepatitis C virus	viral replication, inhibitor	Huh-7	replicon	EC50	4700 nM
Oc1ccc(/C=C/c2cc(O)cc(O)c2)cc1	Leishmania tarentolae	parasite growth, resazurin	–	48 h, promastigote	IC50	79.8 µM
CCCCC(=O)N1C(=O)/C(=C(/C)O)C(=O)C1CC(C)C (centres unmarked)	Proteus mirabilis	microbial growth	ATCC25933	–	MIC	> 200 mg/L
COc1nc(Cl)nc2c1ncn2[C@@H]1O[C@H](CO)[C@@H](F)[C@@H]1F	Hepatitis C virus	viral replication, inhibitor	Huh-7	replicon	EC90	> 10 µM
CCOC(=O)C=c1[nH]c(=O)c(=Cc2cn(-c3ccccc3)nc2-c2ccccc2)s1	Acinetobacter baumannii	microbial growth, well diffusion	–	100000 µg/mL	inhibition zone	12 mm
CC(C)COC(=O)N[C@H](C(=O)N1CCC[C@H]1C(=O)Nc1cccc(C#CC#Cc2cccc(NC(=O)[C@@H]3CCCN3C(=O)[C@@H](NC(=O)OCC(C)C)C(C)C)c2)c1)C(C)C	Hepatitis C virus	viral replication, inhibitor, luciferase	Huh-5-2, GETYPE1B	72 h, replicon	EC50	380 nM

SMILES	organism	assay	test system	conditions	measurement	value
C/C(=C\c1ccc(C#N)cc1)C(=O)Nc1ccc(C(=O)N[C@@H](CC(N)=O)C(=O)Nc2ccc(C(=O)Nc3ccc(C(=O)Nc4ccc(C(=O)O)cc4)c(O)c3OC(C)C)cc2)cc1	Proteus mirabilis	microbial growth	DSM4479	–	MIC	> 64 mg/L
O=C(OC[C@H]1O[C@H](n2cnc3c(Cl)nc(Cl)nc32)[C@@H](F)[C@@H]1F)c1ccccc1	Hepatitis C virus	viral replication, inhibitor	Huh-7	replicon	EC90	< 10 µM
CC1(C)OC[C@@]2(C)[C@H]3CC[C@@H]4CN(Cc5ccc(C(C)(C)C)cc5)[C@@H](C5=CCOC5=O)C[C@H]4[C@]3(C)CC[C@H]2O1	unidentified human coronavirus	cytopathic effect	MRC5	25 µM, 72 h	inhibition	103%
CCCCCCC/C=C/C(=O)N1C(=O)/C(=C(/C)O)C(=O)C1Cc1ccc(O)cc1 (centres unmarked)	Proteus mirabilis	microbial growth	ATCC25933	–	MIC	> 200 mg/L
CC(=O)OC[C@@]1(C)[C@H]2CC[C@@H]3CN(Cc4ccc(C(C)(C)C)cc4)[C@@H](C4=CCOC4=O)C[C@H]3[C@]2(C)CC[C@H]1OC(C)=O	unidentified human coronavirus	cytopathic effect	MRC5	25 µM, 72 h	inhibition	94.1%
CCCCOC(=O)N[C@H](C(=O)N1CCC[C@H]1C(=O)Nc1cccc(C#CC#Cc2cccc(NC(=O)[C@@H]3CCCN3C(=O)[C@@H](NC(=O)OCCCC)[C@@H](C)CC)c2)c1)[C@H](C)CC	Hepatitis C virus	viral replication, inhibitor, luciferase	Huh-5-2, GETYPE1B	72 h, replicon	EC50	> 10000 nM
Cc1c(NN=C2SC(C(C#N)=Cc3ccccc3)=NC2=O)c(=O)n(-c2ccccc2)n1C	Acinetobacter baumannii	microbial growth, well diffusion	–	100000 µg/mL	inhibition zone	16 mm
CCOC(=O)c1cc(C#N)c(=O)n(NS(=O)(=O)c2ccc(C)cc2)c1N	Enterovirus B	plaque formation	BGM, B4	–	IC50	90 mg/L
CC1(C)OC[C@@]2(C)[C@H]3CC[C@@H]4CN(Cc5ccc(I)cc5)[C@@H](C5=CCOC5=O)C[C@H]4[C@]3(C)CC[C@H]2O1	unidentified human coronavirus	cytopathic effect	MRC5	25 µM, 72 h	inhibition	87.2%
N#CC(=Cc1ccc([N+](=O)[O-])cc1)C1=NC(=O)C(=Cc2cn(-c3ccccc3)nc2-c2ccccc2)S1	Acinetobacter baumannii	microbial growth, well diffusion	–	100000 µg/mL	inhibition zone	19 mm
CO[C@@H](C(N)=O)[C@H](NC(=O)c1ccc(NC(=O)c2ccc(C#N)cc2)cc1)C(=O)Nc1ccc(C(=O)Nc2ccc(C(=O)Nc3ccc(C(=O)O)cc3)c(O)c2OC(C)C)cc1	Proteus mirabilis	microbial growth	DSM4479	–	MIC	4 mg/L (≈ 4.75 µM)
Nc1nc(NS(=O)(=O)c2ccccc2)nc(-c2ccc(F)cc2)c1-c1nc2ccccc2s1	Enterovirus B	plaque formation	BGM, B4	–	IC50	93 mg/L
CCn1cc(C(=O)O)c(=O)c2cc(F)c(N3CCNCC3)cc21	Acinetobacter baumannii	microbial killing, broth dilution	BAA747	–	MBC	16 µM (≈ 5.11 µg/mL)
CC(=O)OC[C@@]1(C)[C@H]2CC[C@@H]3CN(CCC(C)C)[C@@H](C4=CCOC4=O)C[C@H]3[C@]2(C)CC[C@H]1OC(C)=O	unidentified human coronavirus	cytopathic effect	MRC5	25 µM, 72 h	inhibition	105%
[N-]=[N+]=Nc1nc(N=[N+]=[N-])c2ncn([C@@H]3O[C@H](COC(=O)c4ccccc4)[C@@H](F)[C@@H]3F)c2n1	Hepatitis C virus	viral replication, inhibitor	Huh-7	replicon	EC90	> 10 µM
N#CC(=Cc1cn(-c2ccccc2)nc1-c1ccccc1)C1=NC(=O)CS1	Acinetobacter baumannii	microbial growth, well diffusion	–	100000 µg/mL	inhibition zone	26 mm
Nc1nc(-c2ccccc2)nc2[nH]nc(Nc3ccc(C(F)(F)F)cc3)c12	Enterovirus B	cytopathic effect	HeLa, CVB3	–	IC50	0.14 µM
CC(=O)OC[C@@]1(C)[C@H]2CC[C@@H]3CN(Cc4ccc(Br)cc4)[C@@H](C4=CCOC4=O)C[C@H]3[C@]2(C)CC[C@H]1OC(C)=O	unidentified human coronavirus	cytopathic effect	MRC5	25 µM, 72 h	inhibition	107%
COC(=O)N[C@H](C(=O)N1CCC[C@H]1c1ncc(-c2ccc(-c3ccc(-c4cnc([C@@H]5CCCN5C(=O)[C@@H](NC(=O)OC)C(C)C)[nH]4)cc3)cc2)[nH]1)C(C)C	Hepatitis C virus	viral replication, inhibitor	HeLa, GETYPE2A	replicon	EC50	0.0037 nM
NC(=O)c1ncn([C@@H]2O[C@H](CO)[C@@H](O)[C@H]2O)n1	Enterovirus B	cytopathic effect	Vero, B3 CVB3	–	IC50	1580 µM
CCOC(=O)N[C@@H](C(=O)N1CCC[C@H]1C(=O)Nc1cccc(C#CC#Cc2cccc(NC(=O)[C@@H]3CCCN3C(=O)[C@H](NC(=O)OCC)C(C)C)c2)c1)C(C)C	Hepatitis C virus	viral replication, inhibitor, luciferase	Huh-5-2, GETYPE1B	72 h, replicon	EC50	70 nM
CC(=O)OC[C@@]1(C)[C@H]2CC[C@@H]3CN(Cc4ccccc4C)[C@@H](C4=CCOC4=O)C[C@H]3[C@]2(C)CC[C@H]1OC(C)=O	unidentified human coronavirus	cytopathic effect	MRC5	25 µM, 72 h	inhibition	71.4%
